The source of these data is paper PMC4176373 (Nucleic Acids Research, 2014).

The target of one series is mouse eIF4E(28–217) (Mus musculus, UniProt P63073). The settings on record: 50 mM HEPES/KOH (pH 7.2), 100 mM KCl, 20°C; cited from earlier work.
Series [1] concerns human immature dendritic cells (hiDCs). As to the kind of experiment: Luciferase expression from 5′-capped mRNAs in dendritic cells. The settings on record: luciferase mRNA capped with the analog, electroporated into hiDCs. The format is cell-based. The gist of the method: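 Luciferase mRNA made by T7 in vitro transcription with the cap dinucleotide added co-transcriptionally; plasmid DNA digested and RNA purified. Capped mRNA electroporated into human immature dendritic cells. Luciferase activity read at 2, 4, 8, 24, 48 and 72 h, in duplicate, and normalised to cell number. Time of maximal expression derived by spline interpolation of the time course.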

Series [2] concerns the target T1, CeDcpS (Caenorhabditis elegans, UniProt G5EFS4).
T1 sequence (G5EFS4 1-311): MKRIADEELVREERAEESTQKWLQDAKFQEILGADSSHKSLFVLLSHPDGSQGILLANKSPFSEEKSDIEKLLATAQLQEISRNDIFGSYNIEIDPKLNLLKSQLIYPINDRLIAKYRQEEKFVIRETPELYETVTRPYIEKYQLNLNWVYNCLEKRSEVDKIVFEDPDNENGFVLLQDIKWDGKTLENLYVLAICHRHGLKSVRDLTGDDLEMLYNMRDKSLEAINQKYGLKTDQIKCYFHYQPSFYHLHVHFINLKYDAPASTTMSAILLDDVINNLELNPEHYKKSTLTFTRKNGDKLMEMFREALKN
The settings on record: pH 7.6, 20°C; cited from earlier work.

The target in series [3] is T2, hDcpS (Homo sapiens, UniProt Q96C86).
T2 sequence (Q96C86 1-337): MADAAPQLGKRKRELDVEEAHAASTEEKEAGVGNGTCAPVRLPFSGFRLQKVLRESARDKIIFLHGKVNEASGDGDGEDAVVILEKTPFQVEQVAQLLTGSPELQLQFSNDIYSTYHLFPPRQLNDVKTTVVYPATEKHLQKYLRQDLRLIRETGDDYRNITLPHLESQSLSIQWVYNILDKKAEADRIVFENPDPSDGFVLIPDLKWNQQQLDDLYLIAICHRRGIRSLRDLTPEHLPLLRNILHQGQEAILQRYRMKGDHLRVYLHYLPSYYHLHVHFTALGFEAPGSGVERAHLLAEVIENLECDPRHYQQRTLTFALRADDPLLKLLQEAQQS
The settings on record: pH 7.6, 20°C; cited from earlier work.

The next series can be described thus: Stacking measurements. The settings on record: 0.1 M phosphate buffer, pH 5.2, 20°C; from fluorescence intensity of 7-methylguanosine; mean ± SD. In kind it is physicochemical. Summed up: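 Dinucleotide fluorescence intensity compared with m⁷GMP (7-methylguanosine fluorophore) in phosphate buffer, pH 5.2, at 20 °C. Stacked fraction calculated as (F_m7GMP − F_cap)/F_m7GMP, since stacking partially quenches 7-methylguanosine fluorescence. Values given as mean ± SD.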

The target of series [4] is T2, hDcpS. As to the kind of experiment: HPLC-based assay of DcpS-mediated hydrolysis, Assay 2. The format is biochemical. The conditions noted are these: DcpS 200 nM, cap analog 15 μM, pH 7.6, 20 °C.
In series [5] the target is T1, CeDcpS. In words: HPLC-based assay of DcpS-mediated hydrolysis, Assay 2. The settings on record: DcpS 200 nM, cap analog 15 μM, pH 7.6, 20 °C. In kind it is biochemical. Summed up: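 Substrate at 15 µM sits 10 min at 20°C in 50 mM Tris HCl, 200 mM KCl, 0.5 mM EDTA, 1 mM DTT (final pH 7.6) before enzyme is added to 0.2 μM. Aliquots are heat-stopped at 97°C for 2.5 min at 10 and 90 min. Analysis is RP HPLC (methanol 0–30% in 0.1 M KH₂PO₄), reading A260 and fluorescence (ex 280/em 337 nm). Output is x = % substrate hydrolysed, with the substrate peak multiplied by 1.1. CeDcpS was E. coli-expressed and Ni-NTA-purified.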

Chain of mouse eIF4E(28–217) (P63073 28-217): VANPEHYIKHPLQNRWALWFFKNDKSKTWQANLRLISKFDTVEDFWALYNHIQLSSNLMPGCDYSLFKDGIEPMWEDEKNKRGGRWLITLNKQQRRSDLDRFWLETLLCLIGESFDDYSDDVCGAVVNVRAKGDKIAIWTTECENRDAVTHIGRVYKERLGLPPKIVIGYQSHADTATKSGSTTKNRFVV

As for `CO[C@@H]1[C@H](O)[C@@H](COP(=O)(O)OP(=O)([O-])OP(=O)(O)OC[C@H]2O[C@@H](n3cnc4c(=O)[nH]c(N)nc43)[C@H](O)[C@@H]2O)O[C@H]1n1c[n+](C)c2c(O)nc(N)nc21` [m2^7,2′-OGpppG], on mouse eIF4E(28–217), the “KAS (equilibrium association constant) for eIF4E” value (“KAS … for eIF4E” for short) is 10.8 ± 0.3 µM⁻¹.

Consider `CO[C@H]1[C@@H](O)[C@H]([n+]2cn(C)c3c(=O)[nH]c(N)nc32)O[C@@H]1COP(=O)([O-])OP(=O)(O)OP(=O)(O)OC[C@H]1O[C@@H](n2cnc3c(=O)[nH]c(N)nc32)[C@H](O)[C@@H]1O` [m2^7,3′-OGpppG], for which, in series [1], the “Time of max. (time point of maximal protein expression, functional RNA stability)” value is 11.45 ± 0.07 h.

Regarding `C[n+]1cn([C@@H]2O[C@H](COP(=O)(O)OP(=O)(O)O)[C@@H](O)[C@H]2O)c2nc(N)[nH]c(=O)c21` [m^7GDP, 7-methylguanosine diphosphate], the “KAS for CeDcpS” value on CeDcpS [2] was 97 ± 12^c μM^−1. In addition, the “KAS for hDcpS” value on hDcpS [3] was 114 ± 8^b μM^−1.

As for `C[n+]1cn([C@@H]2O[C@H](COP(=O)(O)CP(=O)(O)OP(=O)(O)OC[C@H]3O[C@@H](n4cnc5c(=O)[nH]c(N)nc54)[C@H](O)[C@@H]3O)[C@@H](O)[C@H]2O)c2nc(N)[nH]c(=O)c21` [m^7GpCH2ppG], the “KAS for CeDcpS” value at CeDcpS [2] is on record as 8.6 ± 0.4^c μM^−1. The “KAS for hDcpS” value on hDcpS [3] is 234 ± 14^e μM^−1.

In the case of `C[n+]1cn([C@@H]2O[C@H](COP(=O)([O-])NP(=O)(O)OP(=O)(O)OC[C@H]3O[C@@H](n4cnc5c(=O)[nH]c(N)nc54)[C@H](O)[C@@H]3O)[C@@H](O)[C@H]2O)c2nc(N)[nH]c(=O)c21.N.N` [m^7GpNHppG], the “KAS for CeDcpS” value on CeDcpS [2] is 66 ± 9^c μM^−1. Moreover, the “KAS for hDcpS” value on hDcpS [3] is on record as 218 ± 24^d μM^−1.

On to `C[n+]1cn([C@@H]2O[C@H](COP(=O)(O)OP(O)(=S)OP(=O)(O)OC[C@H]3O[C@@H](n4cnc5c(=O)[nH]c(N)nc54)[C@H](O)[C@@H]3O)[C@@H](O)[C@H]2O)c2nc(N)[nH]c(=O)c21` (some centres unmarked) [m^7GppSpG D1], for which the “% of stacked conformation” value in “Stacking measurements” turned out to be 61.8 ± 0.7%. For the same molecule, at hDcpS [4] (reaction time 10 min), the “Percent of cleavage, x (%) hDcpS 10 min” value was 100%. For the same molecule, the “Percent of cleavage, x (%) hDcpS 90 min” value on hDcpS [4] (reaction time 90 min) is given as 100%. For the same molecule, the “Percent of cleavage, x (%) CeDcpS 10 min” value at CeDcpS [5] (reaction time 10 min) is listed as 100%. Also, the “Percent of cleavage, x (%) CeDcpS 90 min” value on CeDcpS [5] (reaction time 90 min) is 100%. Besides, the “KAS … for eIF4E” value at mouse eIF4E(28–217) is 45.0 ± 1.1 µM⁻¹.

As to `C[n+]1cn(C2OC(COP(=O)(O)OP(O)(=S)OP(=O)(O)OCC3OC(n4cnc5c(=O)[nH]c(N)nc54)C(O)C3O)C(O)C2O)c2nc(N)[nH]c(=O)c21` (centres unmarked) [m^7GppSpG D2], the “% of stacked conformation” value in the series “Stacking measurements” is listed as 60.8 ± 0.2%. For the same molecule, the “KAS … for eIF4E” value on mouse eIF4E(28–217) was 23.0 ± 0.4 µM⁻¹.

Consider `C[n+]1cn([C@@H]2O[C@H](COP(=O)(O)OP(=O)(O)OP(=O)(O)OC[C@H]3O[C@@H](n4c[n+](C)c5c(=O)[nH]c(N)nc54)[C@H](O)[C@@H]3O)[C@@H](O)[C@H]2O)c2nc(N)[nH]c(=O)c21` [m^7Gpppm^7G], for which the “KAS … for eIF4E” value on mouse eIF4E(28–217) was 5.0 ± 0.2 µM⁻¹.
